Measurements as given in ChEMBL document CHEMBL2384906, “Biological activity, design, synthesis and structure activity relationship of some novel derivatives of curcumin containing sulfonamides” (Eur J Med Chem, 2013).
Converted amounts (≈) assume the structure as drawn. The source made the active and inactive calls. The calls are words filed in the database; no cut-off is given here.

How the values were obtained:
Trichoderma viride [1] = assay: Antifungal activity against Trichoderma viride MTCC 1107 assessed as zone of inhibition at 40 uM after 48 hrs by disc diffusion method; assay type: functional; conditions: MTCC 1107, 48 h, read-out: IZ
Summary of the method: (§1)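 Spores from 4-day potato dextrose agar cultures, suspended in sterile water at 1.5 × 10⁵ CFU/mL. 0.2 mL was spread on potato dextrose agar. 5 mm filter-paper discs soaked with test compound were laid on the lawn. Incubation was 48 h at 28 °C, then the inhibition zone was measured in mm. Fluconazole was the positive control and acetone the negative control.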

Staphylococcus aureus [2] = assay: Antimicrobial activity against Staphylococcus aureus ATCC 11632 assessed as diameter of inhibition zone at 20 uM after 24 hrs by Kirby -Baur disc diffusion method; assay type: functional; conditions: ATCC 11632, 24 h, read-out: DIZ
Summary of the method: (§2)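 Kirby-Bauer disc diffusion was used. Acetone stocks (160 µM) were serially doubled down to 80, 40 and 20 µM. 4 µL of each went onto 5 mm sterile paper discs, which were dried 30 min at 50 °C. Inoculum was 1.5 × 10⁸ CFU/mL diluted to 3 × 10² CFU/mL, and 50 µL was spread on Mueller-Hinton agar. After 24 h at 37 °C the inhibition-zone diameter was measured. Ciprofloxacin served as positive control.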

Aspergillus niger [3] = assay: Antifungal activity against Aspergillus niger MTCC 1108 after 48 hrs; assay type: functional; conditions: MTCC 1108, 48 h
Curvularia lunata [4] = assay: Antifungal activity against Curvularia lunata MTCC 581 after 48 hrs; assay type: functional; conditions: MTCC 581, 48 h
HeLa = assay: Cytotoxicity against human HeLa cells after 24 hrs by MTT assay; assay type: functional, cell-based
Summary of the method: (§3)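 The MTT assay seeded 5 × 10⁴ cells per well and grew them 24 h in RPMI 1640 with compound at 2.5–200 µM. Medium without cells was the blank and adriamycin the positive control. MTT was added for 4 h at 37 °C, formazan was solubilised, and absorbance was read at 570 nm. IC50 is the concentration that cuts viability 50% against untreated cells.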

Salmonella typhi [5] = assay: Antimicrobial activity against Salmonella typhi ATCC 23564 assessed as diameter of inhibition zone at 40 uM after 24 hrs by Kirby -Baur disc diffusion method; assay type: functional, Salmonella enterica subsp. enterica serovar Typhi; conditions: Salmonella enterica, ATCC 23564, 24 h; read-out: DIZ
Trichoderma viride [6] = assay: Antifungal activity against Trichoderma viride MTCC 1107 assessed as zone of inhibition at 80 uM after 48 hrs by disc diffusion method; assay type: functional; conditions: MTCC 1107, 48 h, read-out: IZ; summary of the method: as §1
Aspergillus flavus [7] = assay: Antifungal activity against Aspergillus flavus MTCC 1021 assessed as zone of inhibition at 20 uM after 48 hrs by disc diffusion method; assay type: functional; summary of the method: as §1
Curvularia lunata [8] = assay: Antifungal activity against Curvularia lunata MTCC 581 assessed as zone of inhibition at 20 uM after 48 hrs by disc diffusion method; assay type: functional; conditions: MTCC 581, 48 h, read-out: IZ; summary of the method: as §1
Trichoderma viride [9] = assay: Antifungal activity against Trichoderma viride MTCC 1107 assessed as zone of inhibition at 20 uM after 48 hrs by disc diffusion method; assay type: functional; conditions: MTCC 1107, 48 h, read-out: IZ; summary of the method: as §1
Pseudomonas aeruginosa [10] = assay: Antimicrobial activity against Pseudomonas aeruginosa ATCC 15499 assessed as diameter of inhibition zone at 80 uM after 24 hrs by Kirby -Baur disc diffusion method; assay type: functional; conditions: ATCC 15499, 24 h, read-out: DIZ; summary of the method: as §2
Aspergillus niger [11] = assay: Antifungal activity against Aspergillus niger MTCC 1108 assessed as zone of inhibition at 80 uM after 48 hrs by disc diffusion method; assay type: functional; conditions: MTCC 1108, 48 h, read-out: IZ; summary of the method: as §1
Curvularia lunata [12] = assay: Antifungal activity against Curvularia lunata MTCC 581 assessed as zone of inhibition at 40 uM after 48 hrs by disc diffusion method; assay type: functional; conditions: MTCC 581, 48 h, read-out: IZ; summary of the method: as §1
Salmonella typhi [13] = assay: Antimicrobial activity against Salmonella typhi ATCC 23564 assessed as diameter of inhibition zone at 80 uM after 24 hrs by Kirby -Baur disc diffusion method; assay type: functional, Salmonella enterica subsp. enterica serovar Typhi; conditions: Salmonella enterica, ATCC 23564, 24 h; read-out: DIZ
Staphylococcus aureus [14] = assay: Antimicrobial activity against Staphylococcus aureus ATCC 11632 assessed as diameter of inhibition zone at 80 uM after 24 hrs by Kirby -Baur disc diffusion method; assay type: functional; conditions: ATCC 11632, 24 h, read-out: DIZ; summary of the method: as §2
Aspergillus flavus [15] = assay: Antifungal activity against Aspergillus flavus MTCC 1021 assessed as zone of inhibition at 40 uM after 48 hrs by disc diffusion method; assay type: functional; conditions: MTCC 1021, 48 h, read-out: IZ; summary of the method: as §1
Escherichia coli [16] = assay: Antimicrobial activity against Escherichia coli ATCC 35218 assessed as diameter of inhibition zone at 20 uM after 24 hrs by Kirby -Baur disc diffusion method; assay type: functional; conditions: ATCC 35218, 24 h, read-out: DIZ; summary of the method: as §2
HepG2 = assay: Cytotoxicity against human HepG2 cells after 24 hrs by MTT assay; assay type: functional, cell-based; summary of the method: as §3
Aspergillus flavus [17] = assay: Antifungal activity against Aspergillus flavus MTCC 1021 after 48 hrs; assay type: functional; conditions: MTCC 1021, 48 h
Bacillus cereus [18] = assay: Antimicrobial activity against Bacillus cereus MTCC 7350 assessed as diameter of inhibition zone at 20 uM after 24 hrs by Kirby -Baur disc diffusion method; assay type: functional; conditions: MTCC 7350, 24 h, read-out: DIZ; summary of the method: as §2
Escherichia coli [19] = assay: Antimicrobial activity against Escherichia coli ATCC 35218 assessed as diameter of inhibition zone at 80 uM after 24 hrs by Kirby -Baur disc diffusion method; assay type: functional; conditions: ATCC 35218, 24 h, read-out: DIZ; summary of the method: as §2
Escherichia coli [20] = assay: Antimicrobial activity against Escherichia coli ATCC 35218 after 24 hrs by broth micro serial dilution method; assay type: functional; conditions: ATCC 35218, 24 h
Summary of the method: (§4)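 This was broth microdilution in autoclaved Mueller-Hinton broth. 150 µL of compound per well was serially diluted […], and 50 µL of test organism was added. Plates were incubated 24 h at 37 °C and optical density was read.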

Staphylococcus aureus [21] = assay: Antimicrobial activity against Staphylococcus aureus ATCC 11632 after 24 hrs by broth micro serial dilution method; assay type: functional; conditions: ATCC 11632, 24 h; summary of the method: as §4
Pseudomonas aeruginosa [22] = assay: Antimicrobial activity against Pseudomonas aeruginosa ATCC 15499 after 24 hrs by broth micro serial dilution method; assay type: functional; conditions: ATCC 15499, 24 h; summary of the method: as §4
Mus musculus = assay: Antiinflammatory activity in mouse assessed as inhibition of carrageenan-induced increase in paw volume at 200 mg/kg administered 1 hr prior to carrageenan challenge measured after 3 hrs relative to control; assay type: functional
Summary of the method: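 Mice were fasted 2 h and placed in groups of five. Controls received saline i.p. Phenylbutazone was given at 100 mg/kg i.p., curcumin at 200 mg/kg i.p., and derivatives at 200 mg/kg. After 1 h, 0.1 mL of 1% carrageenan in saline was injected subplantar into the right hind paw. Paw volume was followed by plethysmometer for 3 h, and % inhibition was calculated as (Vc − Vt)/Vc × 100.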

Bacillus cereus [23] = assay: Antimicrobial activity against Bacillus cereus MTCC 7350 assessed as diameter of inhibition zone at 40 uM after 24 hrs by Kirby -Baur disc diffusion method; assay type: functional; conditions: MTCC 7350, 24 h, read-out: DIZ; summary of the method: as §2
QG-56 = assay: Cytotoxicity against human QG56 cells after 24 hrs by MTT assay; assay type: functional, cell-based; summary of the method: as §3
Aspergillus flavus [24] = assay: Antifungal activity against Aspergillus flavus MTCC 1021 assessed as zone of inhibition at 80 uM after 48 hrs by disc diffusion method; assay type: functional; conditions: MTCC 1021, 48 h, read-out: IZ; summary of the method: as §1
Aspergillus niger [25] = assay: Antifungal activity against Aspergillus niger MTCC 1108 assessed as zone of inhibition at 20 uM after 48 hrs by disc diffusion method; assay type: functional; conditions: MTCC 1108, 48 h, read-out: IZ; summary of the method: as §1
Curvularia lunata [26] = assay: Antifungal activity against Curvularia lunata MTCC 581 assessed as zone of inhibition at 80 uM after 48 hrs by disc diffusion method; assay type: functional; conditions: MTCC 581, 48 h, read-out: IZ; summary of the method: as §1
Salmonella typhi [27] = assay: Antimicrobial activity against Salmonella typhi ATCC 23564 assessed as diameter of inhibition zone at 20 uM after 24 hrs by Kirby -Baur disc diffusion method; assay type: functional, Salmonella enterica subsp. enterica serovar Typhi; conditions: Salmonella enterica, ATCC 23564, 24 h; read-out: DIZ
Pseudomonas aeruginosa [28] = assay: Antimicrobial activity against Pseudomonas aeruginosa ATCC 15499 assessed as diameter of inhibition zone at 40 uM after 24 hrs by Kirby -Baur disc diffusion method; assay type: functional; conditions: ATCC 15499, 24 h, read-out: DIZ; summary of the method: as §2
HCT-116 = assay: Cytotoxicity against human HCT116 cells after 24 hrs by MTT assay; assay type: functional, cell-based; summary of the method: as §3
Escherichia coli [29] = assay: Antimicrobial activity against Escherichia coli ATCC 35218 assessed as diameter of inhibition zone at 40 uM after 24 hrs by Kirby -Baur disc diffusion method; assay type: functional; conditions: ATCC 35218, 24 h, read-out: DIZ; summary of the method: as §2
Staphylococcus aureus [30] = assay: Antimicrobial activity against Staphylococcus aureus ATCC 11632 assessed as diameter of inhibition zone at 40 uM after 24 hrs by Kirby -Baur disc diffusion method; assay type: functional; conditions: ATCC 11632, 24 h, read-out: DIZ; summary of the method: as §2
Salmonella typhi [31] = assay: Antimicrobial activity against Salmonella typhi ATCC 23564 after 24 hrs by broth micro serial dilution method; assay type: functional, Salmonella enterica subsp. enterica serovar Typhi; conditions: Salmonella enterica, ATCC 23564, 24 h
Trichoderma viride [32] = assay: Antifungal activity against Trichoderma viride MTCC 1107 after 48 hrs; assay type: functional; conditions: MTCC 1107, 48 h
Bacillus cereus [33] = assay: Antimicrobial activity against Bacillus cereus MTCC 7350 assessed as diameter of inhibition zone at 80 uM after 24 hrs by Kirby -Baur disc diffusion method; assay type: functional; conditions: MTCC 7350, 24 h, read-out: DIZ; summary of the method: as §2
Pseudomonas aeruginosa [34] = assay: Antimicrobial activity against Pseudomonas aeruginosa ATCC 15499 assessed as diameter of inhibition zone at 20 uM after 24 hrs by Kirby -Baur disc diffusion method; assay type: functional; summary of the method: as §2
Aspergillus niger [35] = assay: Antifungal activity against Aspergillus niger MTCC 1108 assessed as zone of inhibition at 40 uM after 48 hrs by disc diffusion method; assay type: functional; conditions: MTCC 1108, 48 h, read-out: IZ; summary of the method: as §1
Bacillus cereus [36] = assay: Antimicrobial activity against Bacillus cereus MTCC 7350 after 24 hrs by broth micro serial dilution method; assay type: functional; conditions: MTCC 7350, 24 h; summary of the method: as §4

COc1cc(/C=C/C(O)=C/C(/C=C/c2ccc(O)c(OC)c2)=N/c2ccc(S(=O)(=O)Nc3ccccn3)cc2)ccc1O
zone of inhibition at 40 µM (Trichoderma viride [1]): 13 mm | zone of inhibition at 20 µM (Staphylococcus aureus [2]): 11 mm | MIC (Aspergillus niger [3]): 40 µM (≈ 24 µg/mL) | MIC (Curvularia lunata [4]): > 80 µM | IC50 (HeLa): 50 µM | zone of inhibition at 40 µM (Salmonella typhi [5]): 14 mm | zone of inhibition at 80 µM (Trichoderma viride [6]): 17 mm | inhibition zone (IZ) (Aspergillus flavus [7]): inactive | zone of inhibition at 20 µM (Curvularia lunata [8]): 9 mm | zone of inhibition at 20 µM (Trichoderma viride [9]): 10 mm | zone of inhibition at 80 µM (Pseudomonas aeruginosa [10]): 13 mm | zone of inhibition at 80 µM (Aspergillus niger [11]): 14 mm | zone of inhibition at 40 µM (Curvularia lunata [12]): 9 mm | zone of inhibition at 80 µM (Salmonella typhi [13]): 18 mm | zone of inhibition at 80 µM (Staphylococcus aureus [14]): 18 mm | zone of inhibition at 40 µM (Aspergillus flavus [15]): 9 mm | zone of inhibition at 20 µM (Escherichia coli [16]): 15 mm | IC50 (HepG2): 25 µM | MIC (Aspergillus flavus [17]): > 80 µM | zone of inhibition at 20 µM (Bacillus cereus [18]): 11 mm | zone of inhibition at 80 µM (Escherichia coli [19]): 20 mm | MIC (Escherichia coli [20]): 20 µM (≈ 12 µg/mL) | MIC (Staphylococcus aureus [21]): 20 µM (≈ 12 µg/mL) | MIC (Pseudomonas aeruginosa [22]): 20 µM (≈ 12 µg/mL) | inhibition in vivo at 200 mg/kg (Mus musculus): 37% | zone of inhibition at 40 µM (Bacillus cereus [23]): 16 mm | IC50 (QG-56): 50 µM | zone of inhibition at 80 µM (Aspergillus flavus [24]): 12 mm | zone of inhibition at 20 µM (Aspergillus niger [25]): 9 mm | zone of inhibition at 80 µM (Curvularia lunata [26]): 12 mm | zone of inhibition at 20 µM (Salmonella typhi [27]): 11 mm | zone of inhibition at 40 µM (Pseudomonas aeruginosa [28]): 11 mm | IC50 (HCT-116): 25 µM | zone of inhibition at 40 µM (Escherichia coli [29]): 19 mm | zone of inhibition at 40 µM (Staphylococcus aureus [30]): 17 mm | MIC (Salmonella typhi [31]): 20 µM (≈ 12 µg/mL) | MIC (Trichoderma viride [32]): 20 µM (≈ 12 µg/mL) | zone of inhibition at 80 µM (Bacillus cereus [33]): 19 mm | diameter of the inhibition zone (DIZ) (Pseudomonas aeruginosa [34]): inactive | zone of inhibition at 40 µM (Aspergillus niger [35]): 12 mm | MIC (Bacillus cereus [36]): 20 µM (≈ 12 µg/mL)
